Test results from ChEMBL document CHEMBL1150162, “Antimicrobial activities of naphthazarins from Arnebia euchroma” (2002).
Converted amounts (≈) assume the structure as drawn. The source made the active and inactive calls. The calls are words filed in the database; no cut-off is given here.

Assays:
Enterococcus faecalis [1] = experiment: Antibacterial activity against Enterococcus faecalis after 24 hrs by broth microdilution method; assay type: functional
Method in brief: (§1)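 2-fold serial dilutions of test agent in LB broth, DMSO under 5% final. Inoculum about 5 × 10^5 CFU/mL, confirmed by LB agar plating. Incubated 24 h at 35 °C in ambient air. MIC is the lowest concentration with no visible growth. Three repeats; oxacillin, vancomycin and chloramphenicol as positive controls.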

Enterococcus faecalis [2] = experiment: Antibacterial activity against Enterococcus faecalis after 48 hrs by broth microdilution method; assay type: functional
Enterococcus faecium [3] = experiment: Antibacterial activity against vancomycin-resistant Enterococcus faecium F935 expressing VanA after 24 hrs by broth microdilution method; assay type: functional; details: F935, 24 h; method in brief: as §1
Enterococcus faecium [4] = experiment: Antibacterial activity against vancomycin-resistant Enterococcus faecium F935 expressing VanA after 48 hrs by broth microdilution method; assay type: functional
Enterococcus faecalis [5] = experiment: Antibacterial activity against vancomycin-resistant Enterococcus faecalis CKU-17 expressing VanB after 24 hrs by broth microdilution method; assay type: functional; details: CKU-17, 24 h; method in brief: as §1
Enterococcus faecalis [6] = experiment: Antibacterial activity against vancomycin-resistant Enterococcus faecalis CKU-17 expressing VanB after 48 hrs by broth microdilution method; assay type: functional
Escherichia coli = experiment: Antibacterial activity against Escherichia coli up to 100 ug/mL after 24 hrs by broth microdilution method; assay type: functional, organism-based
Method in brief: (§2)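 Broth microdilution with 2-fold serial dilutions in LB broth, compounds from DMSO stocks (DMSO below 5% final), inoculum about 5 × 10^5 CFU/mL. Incubated 24 h at 35 °C in ambient air. MIC is the lowest concentration with no visible growth. Experiments repeated three times.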

Pseudomonas aeruginosa = experiment: Antibacterial activity against Pseudomonas aeruginosa up to 100 ug/mL after 24 hrs by broth microdilution method; assay type: functional, organism-based; method in brief: as §2
Staphylococcus aureus [7] = experiment: Ratio of MBC to MIC for Staphylococcus aureus; assay type: functional
Enterococcus faecalis [8] = experiment: Ratio of MBC to MIC for Enterococcus faecalis; assay type: functional
Enterococcus faecium [9] = experiment: Ratio of MBC to MIC for vancomycin-resistant Enterococcus faecium F935 expressing VanA; assay type: functional
HepG2 = experiment: Cytotoxicity against human HepG2 cells after 48 hrs by MTT assay; assay type: functional; details: HepG2, 48 h, read-out: CD50 (the source's name)
Method in brief: (§3)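 Cells seeded at 5 × 10^3 per well, grown 24 h, then given 2-fold dilutions of sample for 48 h. Medium replaced with serum-free medium, MTT added (5 mg/mL stock) for 2 h at 37 °C, formazan dissolved in DMSO, OD read at 550 nm. CD50 is the concentration giving 50% reduction in net cell increase. Quadruplicate, repeated at least twice.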

HeLa = experiment: Cytotoxicity against human HeLa cells after 48 hrs by MTT assay; assay type: functional; details: read-out: CD50 (the source's name); method in brief: as §3
OVCAR-3 = experiment: Cytotoxicity against human OVCAR-3 cells after 48 hrs by MTT assay; assay type: functional; details: OVCAR-3, 48 h, read-out: CD50 (the source's name); method in brief: as §3
Staphylococcus aureus [10] = experiment: Antibacterial activity against Staphylococcus aureus after 24 hrs by broth microdilution method; assay type: functional
Method in brief: as §1, with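 “in […]” for “in LB”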

Staphylococcus aureus [11] = experiment: Antibacterial activity against Staphylococcus aureus after 48 hrs by broth microdilution method; assay type: functional
Staphylococcus aureus [12] = experiment: Antibacterial activity against methicillin-resistant Staphylococcus aureus 8-8S after 24 hrs by broth microdilution method; assay type: functional
Method in brief: as §1, with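 “in […]” for “in LB”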

Staphylococcus aureus [13] = experiment: Antibacterial activity against methicillin-resistant Staphylococcus aureus 8-8S after 48 hrs by broth microdilution method; assay type: functional

SMILES	MIC (Enterococcus faecalis [1]) [µg/mL]	MBC (Enterococcus faecalis [2])	MIC (Enterococcus faecium [3]) [µg/mL]	MBC (Enterococcus faecium [4]; F935, 48 h) [µg/mL]	MIC (Enterococcus faecalis [5]) [µg/mL]	MBC (Enterococcus faecalis [6]; CKU-17, 48 h) [µg/mL]	Activity (Escherichia coli)	Activity (Pseudomonas aeruginosa)	Ratio (Staphylococcus aureus [7])	Ratio (Enterococcus faecalis [8])	Ratio (Enterococcus faecium [9])	CC50 (HepG2) [µg/mL]	CC50 (HeLa) [µg/mL]	CC50 (OVCAR-3) [µg/mL]	MIC (Staphylococcus aureus [10]) [µg/mL]	MBC (Staphylococcus aureus [11]) [µg/mL]	MIC (Staphylococcus aureus [12]) [µg/mL]	MBC (Staphylococcus aureus [13])	MBC (Enterococcus faecium [4])	MBC (Enterococcus faecalis [6])
CC[C@H](C)C(=O)O[C@@H](CC=C(C)C)C1=CC(=O)c2c(O)ccc(O)c2C1=O	1.56 (≈ 4.19 µM)	3.13 µg/mL (≈ 8.4 µM)	1.56 (≈ 4.19 µM)	3.13 (≈ 8.4 µM)	1.56 (≈ 4.19 µM)	3.13 (≈ 8.4 µM)	inactive	inactive	<=2	<=2	<=2	0.6 (≈ 1.61 µM)	0.8 (≈ 2.15 µM)	0.6 (≈ 1.61 µM)	0.78 (≈ 2.09 µM)	0.78 (≈ 2.09 µM)	1.56 (≈ 4.19 µM)	1.56 µg/mL (≈ 4.19 µM)	–	–
CC[C@@H](C)C(=O)O[C@@H](CC=C(C)C)C1=CC(=O)c2c(O)ccc(O)c2C1=O	3.13 (≈ 8.4 µM)	6.25 µg/mL (≈ 16.8 µM)	3.13 (≈ 8.4 µM)	6.25 (≈ 16.8 µM)	3.13 (≈ 8.4 µM)	6.25 (≈ 16.8 µM)	inactive	inactive	<=2	<=2	<=2	5 (≈ 13.4 µM)	3.9 (≈ 10.5 µM)	1.7 (≈ 4.56 µM)	1.56 (≈ 4.19 µM)	1.56 (≈ 4.19 µM)	3.13 (≈ 8.4 µM)	3.13 µg/mL (≈ 8.4 µM)	–	–
CC(C)=CC[C@H](OC(=O)/C=C/c1ccc2c(c1)OCO2)C1=CC(=O)c2c(O)ccc(O)c2C1=O	100 (≈ 216 µM)	> 100 µg/mL	50 (≈ 108 µM)	50 (≈ 108 µM)	50 (≈ 108 µM)	50 (≈ 108 µM)	inactive	inactive	–	–	–	2.1 (≈ 4.54 µM)	1.5 (≈ 3.24 µM)	1 (≈ 2.16 µM)	50 (≈ 108 µM)	100 (≈ 216 µM)	50 (≈ 108 µM)	50 µg/mL (≈ 108 µM)	–	–
CC(C)=CC[C@H](OC(=O)C=C(C)C)C1=CC(=O)c2c(O)ccc(O)c2C1=O	3.13 (≈ 8.45 µM)	3.13 µg/mL (≈ 8.45 µM)	3.13 (≈ 8.45 µM)	3.13 (≈ 8.45 µM)	3.13 (≈ 8.45 µM)	3.13 (≈ 8.45 µM)	inactive	inactive	<=2	<=2	<=2	2.6 (≈ 7.02 µM)	1.8 (≈ 4.86 µM)	1.6 (≈ 4.32 µM)	1.56 (≈ 4.21 µM)	1.56 (≈ 4.21 µM)	1.56 (≈ 4.21 µM)	3.13 µg/mL (≈ 8.45 µM)	–	–
CC(=O)O[C@H](CC=C(C)C)C1=CC(=O)c2c(O)ccc(O)c2C1=O [ACETYLSHIKONIN]	3.13 (≈ 9.48 µM)	3.13 µg/mL (≈ 9.48 µM)	6.25 (≈ 18.9 µM)	6.25 (≈ 18.9 µM)	6.25 (≈ 18.9 µM)	6.25 (≈ 18.9 µM)	inactive	inactive	<=2	<=2	<=2	–	–	–	1.56 (≈ 4.72 µM)	1.56 (≈ 4.72 µM)	1.56 (≈ 4.72 µM)	1.56 µg/mL (≈ 4.72 µM)	–	–
CC(C)=CC[C@H](O)C1=CC(=O)c2c(O)ccc(O)c2C1=O [ALKANNIN]	50 (≈ 173 µM)	50 µg/mL (≈ 173 µM)	50 (≈ 173 µM)	50 (≈ 173 µM)	25 (≈ 86.7 µM)	50 (≈ 173 µM)	inactive	inactive	<=2	<=2	<=2	1 (≈ 3.47 µM)	0.8 (≈ 2.77 µM)	0.8 (≈ 2.77 µM)	6.25 (≈ 21.7 µM)	12.5 (≈ 43.4 µM)	6.25 (≈ 21.7 µM)	12.5 µg/mL (≈ 43.4 µM)	–	–
O=C(N[C@H](CO)[C@H](O)c1ccc([N+](=O)[O-])cc1)C(Cl)Cl [CHLORAMPHENICOL]	6.25 (≈ 19.3 µM)	inactive	6.25 (≈ 19.3 µM)	–	6.25 (≈ 19.3 µM)	–	–	–	–	–	–	–	–	–	–	–	–	–	inactive	inactive
CC(C)=CC[C@H](OC(=O)/C=C/c1ccccc1)C1=CC(=O)c2c(O)ccc(O)c2C1=O [CINNAMOYL ALKANNIN]	100 (≈ 239 µM)	> 100 µg/mL	25 (≈ 59.7 µM)	100 (≈ 239 µM)	25 (≈ 59.7 µM)	100 (≈ 239 µM)	inactive	inactive	–	–	–	3.8 (≈ 9.08 µM)	3.6 (≈ 8.6 µM)	2.4 (≈ 5.74 µM)	50 (≈ 119 µM)	100 (≈ 239 µM)	50 (≈ 119 µM)	> 100 µg/mL	–	–
CC(C)=CC[C@H](OC(=O)C(C)C)C1=CC(=O)c2c(O)ccc(O)c2C1=O [ISOBUTYLALKANNIN]	3.13 (≈ 8.73 µM)	3.13 µg/mL (≈ 8.73 µM)	3.13 (≈ 8.73 µM)	3.13 (≈ 8.73 µM)	3.13 (≈ 8.73 µM)	6.25 (≈ 17.4 µM)	inactive	inactive	<=2	<=2	<=2	4 (≈ 11.2 µM)	5.4 (≈ 15.1 µM)	2 (≈ 5.58 µM)	1.56 (≈ 4.35 µM)	1.56 (≈ 4.35 µM)	1.56 (≈ 4.35 µM)	3.13 µg/mL (≈ 8.73 µM)	–	–
Cc1onc(-c2ccccc2)c1C(=O)N[C@@H]1C(=O)N2[C@@H]1SC(C)(C)[C@@H]2C(=O)O [OXACILLIN]	25 (≈ 62.3 µM)	50 µg/mL (≈ 125 µM)	> 100	–	> 100	–	–	–	–	–	–	–	–	–	0.39 (≈ 0.971 µM)	0.39 (≈ 0.971 µM)	> 100	inactive	inactive	inactive
CC(C)=CC[C@@H](O)C1=CC(=O)c2c(O)ccc(O)c2C1=O [SHIKONIN]	50 (≈ 173 µM)	50 µg/mL (≈ 173 µM)	50 (≈ 173 µM)	50 (≈ 173 µM)	25 (≈ 86.7 µM)	50 (≈ 173 µM)	inactive	inactive	<=2	<=2	<=2	–	–	–	6.25 (≈ 21.7 µM)	12.5 (≈ 43.4 µM)	6.25 (≈ 21.7 µM)	12.5 µg/mL (≈ 43.4 µM)	–	–
CN[C@H](CC(C)C)C(=O)N[C@H]1C(=O)N[C@@H](CC(N)=O)C(=O)N[C@H]2C(=O)N[C@H]3C(=O)N[C@H](C(=O)N[C@H](C(=O)O)c4cc(O)cc(O)c4-c4cc3ccc4O)[C@H](O)c3ccc(c(Cl)c3)Oc3cc2cc(c3O[C@@H]2O[C@H](CO)[C@@H](O)[C@H](O)[C@H]2O[C@H]2C[C@](C)(N)[C@H](O)[C@H](C)O2)Oc2ccc(cc2Cl)[C@H]1O [VANCOMYCIN]	3.13 (≈ 2.16 µM)	inactive	> 100	–	> 100	–	–	–	–	–	–	–	–	–	1.56 (≈ 1.08 µM)	1.56 (≈ 1.08 µM)	1.56 (≈ 1.08 µM)	1.56 µg/mL (≈ 1.08 µM)	inactive	inactive
